Results published in ChEMBL document CHEMBL2176901, “Pyrrolo[3,4-h]quinolinones a new class of photochemotherapeutic agents” (Bioorg Med Chem, 2011).
Calls of active or inactive are those of the source. The calls are words filed in the database; no cut-off is given here.

Columns and labels:
[1] = system: HL-60; test: Phototoxicity in 2.5 J/cm'2 UV-A irradiated human HL60 cells after 72 hrs by MTT assay; type: functional, cell-based; settings: HL-60, light or radiation study
Method in brief: (§1)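 HL-60 and Jurkat (8×10³/well, RPMI-1640) and MCF-7, LoVo, NCTC-2544 (5×10³/well; DMEM or Ham's F12) preincubated 18 h at 37 °C, 5% CO₂. Compound in DMSO diluted in HBSS pH 7.2, 30 min at 37 °C, then UV-A at 2.5 or 3.75 J/cm². Medium replaced, 72 h incubation, MTT read-out. IC50 as mean ± SEM of three experiments.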

[2] = system: Jurkat; test: Phototoxicity in 3.75 J/cm'2 UV-A irradiated human Jurkat cells after 72 hrs by MTT assay; type: functional, cell-based; settings: light or radiation study
Method in brief: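 Jurkat cells (8 × 10³/well) in RPMI-1640 with 10% FBS, held 18 h at 37 °C, 5% CO2. Compound stock in DMSO was diluted in HBSS pH 7.2 and added for 30 min at 37 °C. Cells were UV-A irradiated (lamp mainly 365 nm, 4.0 mW/cm²), then returned to medium for 72 h. MTT readout. IC50 is the mean ± SEM of three experiences.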

[3] = system: MCF7; test: Phototoxicity in 2.5 J/cm'2 UV-A irradiated human MCF7 cells after 72 hrs by MTT assay; type: functional, cell-based; settings: MCF7, light or radiation study; method in brief: as §1
[4] = system: MCF7; test: Phototoxicity in 3.75 J/cm'2 UV-A irradiated human MCF7 cells after 72 hrs by MTT assay; type: functional, cell-based; settings: MCF7, light or radiation study
Method in brief: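 Seeded at 5 × 10³ cells/well with 10% FBS: MCF-7 and NCTC-2544 in DMEM, LoVo in Ham's F12. Pre-incubated 18 h at 37 °C, 5% CO2. Compound (DMSO stock diluted in HBSS pH 7.2) was applied for 30 min at 37 °C, then UV-A irradiation (mainly 365 nm, 4.0 mW/cm²). Medium was restored for 72 h before MTT. IC50 is the mean ± SEM of three experiences.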

[5] = system: LoVo; test: Phototoxicity in 2.5 J/cm'2 UV-A irradiated human LoVo cells after 72 hrs by MTT assay; type: functional, cell-based; settings: light or radiation study; method in brief: as §1
[6] = system: MCF7; test: Phototoxicity in 2.5 J/cm'2 UV-A irradiated human MCF7 cells assessed as cell viability after 72 hrs by MTT assay in presence of radical scavenger mannitol; type: functional, cell-based
Method in brief: (§2)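 MCF-7 cells given compound plus scavenger in HBSS, 30 min at 37 °C, then UV-A (2.5 J/cm², 365 nm lamp). Medium replaced; viability by MTT after 72 h. Means ± SEM of at least three independent experiments.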

[7] = system: MCF7; test: Phototoxicity in 2.5 J/cm'2 UV-A irradiated human MCF7 cells assessed as cell viability after 72 hrs by MTT assay in presence of radical scavenger DABCO; type: functional, cell-based; method in brief: as §2
[8] = system: MCF7; test: Phototoxicity in 2.5 J/cm'2 UV-A irradiated human MCF7 cells assessed as cell viability after 72 hrs by MTT assay in presence of radical scavenger GSH; type: functional, cell-based; method in brief: as §2
[9] = system: Jurkat; test: Induction of apoptosis in 3.75 J/cm'2 UV-A irradiated human Jurkat cells assessed as viable cells at 5 uM after 24 hrs by Annexin-V-FITC and propidium iodide based flow cytometry (reference value: 91 %); type: functional; settings: light or radiation study, read-out: Activity
[10] = system: Jurkat; test: Induction of apoptosis in 3.75 J/cm'2 UV-A irradiated human Jurkat cells assessed as early apoptotic cells at 5 uM after 24 hrs by Annexin-V-FITC and propidium iodide based flow cytometry (reference value: 1.9 %); type: functional
[11] = system: Jurkat; test: Induction of apoptosis in 3.75 J/cm'2 UV-A irradiated human Jurkat cells assessed as necrotic cells at 10 uM after 24 hrs by Annexin-V-FITC and propidium iodide based flow cytometry (reference value: 4.2 %); type: functional
[12] = system: Jurkat; test: Cell cycle arrest in UV-A irradiated human Jurkat cells assessed as accumulation at Sub G1 phase at 5 uM after 24 hrs by propidium iodide based flow cytometry (reference value: 0.1 %); type: functional
Method in brief: (§3)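 Exponentially growing Jurkat cells (5×10^5) irradiated with UV-A (365 nm lamp, 2.5 J/cm²) in presence of compound. After 24 h: fixed in ice-cold 70% ethanol, lysed with RNAse A, stained with PI (10 µg/ml), analysed by flow cytometry. Phases calculated on living cells; subG1 is hypodiploid DNA peak.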

[13] = system: Jurkat; test: Cell cycle arrest in UV-A irradiated human Jurkat cells assessed as accumulation at G1 phase at 10 uM after 24 hrs by propidium iodide based flow cytometry (reference value: 64.4 %); type: functional; method in brief: as §3
[14] = system: Jurkat; test: Cell cycle arrest in UV-A irradiated human Jurkat cells assessed as accumulation at G2/M phase at 10 uM after 24 hrs by propidium iodide based flow cytometry (reference value: 10.3 %); type: functional; method in brief: as §3
[15] = system: Jurkat; test: Induction of apoptosis in UV-A irradiated human Jurkat cells assessed as loss of mitochondrial membrane potential after 6 hrs by cytofluorimetric analysis; type: functional, cell-based
Method in brief: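 Jurkat cells 6, 12 and 24 h after UV-A (2.5 J/cm²) with compound, resuspended in HBSS with JC-1 (1 μg/ml). Green (FL1) and orange (FL2) fluorescence collected by flow cytometry, ≥10000 events; cells with monomeric JC-1 counted as collapsed potential. Mean ± SEM of three experiments.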

[16] = system: Jurkat; test: Induction of apoptosis in UV-A irradiated human Jurkat cells assessed as increase in number of damaged lysosomes after 6 to 24 hrs by acridine orange- based flow cytometry; type: functional, cell-based
Method in brief: (§4)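 Lysosomal stability in Jurkat cells 6, 12 and 24 h after UV-A (2.5 J/cm²) with compound. Cells resuspended in RPMI-1640 with 1 µM acridine orange; flow cytometry, excitation 488 nm, emission in FL3. Mean ± SEM of three experiments.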

[17] = system: Jurkat; test: Induction of apoptosis in UV-A irradiated human Jurkat cells assessed as increase in number of damaged lysosomes at 5 to 10 uM by acridine orange-based flow cytometry; type: functional, cell-based; method in brief: as §4
[18] = system: Nucleic Acid; test: Binding affinity to salmon testes DNA at drug/DNA ratio of 0.01 by linear dichroism analysis; type: nucleic-acid assay; settings: Salmonidae
Method in brief: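 Flow linear dichroism in 10 mM phosphate buffer pH 7.2. Samples oriented in a rotating cylindrical cuvette (0.14 cm path, 800 rpm) at several drug/DNA ratios.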

[19] = system: Nucleic Acid; test: Binding affinity to salmon testes DNA at 10 uM by fluorescence titration; type: nucleic-acid assay; settings: Salmonidae
Method in brief: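 Fluorimetric titration of compound (10 μM) with increasing stDNA (0 to 100 μM) in 10 mM phosphate buffer pH 7.2; quenching of compound fluorescence monitored.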

[20] = system: Nucleic Acid; test: Induction of photo-induced supercoiled Escherichia coli pBR322 DNA damage at drug:DNA ratio of 1:3 by agarose gel electrophoresis in presence of DABCO; type: nucleic-acid assay
Method in brief: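 Supercoiled pBR322 (100 ng) in 10 mM phosphate buffer pH 7.2 irradiated with UV-A (3.75 J/cm²) at [DNA]/[drug] 1/3, with additives, under nitrogen or in deuterated buffer as stated. Aliquots then incubated at 37 °C with Fpg or Endo III. Run on 1% agarose in TAE, 80 V for 2 h, stained with ethidium bromide; Form I/II fractions from band densitometry.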

Activity [18]: inactive | Activity [19]: inactive
SMILES: CCOC(=O)c1c2c(c(C)n1C)-c1c(cc(S(=O)(=O)c3ccccc3)c(=O)n1C)CC2
IC50 [1]: 1200 nM | IC50 [2]: 800 nM | IC50 [3]: 1700 nM | IC50 [4]: 1300 nM | IC50 [5]: 700 nM | Activity [6]: inactive | Activity [7]: inactive | Activity [8]: inactive | viability at 5 µM [9]: 70.1% | Activity [10]: 14.4% | Activity [11]: 8.6% | Activity [12]: 10.5% | Activity [13]: 39.1% | Activity [14]: 5.3% | Activity [15]: Active | Activity [16]: Active | Activity [17]: Active | Activity [20]: inactive
